Converted amounts (≈) assume the structure as drawn.
Assays:
[1] = test system: Nrf2 (ARE stimulation) in HEK293‐ARE‐Luc reporter cell line; test: Intracellular Nrf2 activation assay; format: cell-based; settings: 24 h; for Nrf2 activity, fold change in luminescence intensity compared with the control group: test sample 10 μM, n = 3; for Intracellular Nrf2 activating effect at lower concentration (dose‐dependency): 5 μM
Summary of the method: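 HEK293‐ARE‐Luc (NRF2/ARE luciferase stable line) cells (2.0 × 10⁴/well) were grown 24 h, then given test compound in DMSO (1, 2.5, 5 or 10 μM) for 24 h. One‐step luciferase reagent was added for 15 min at room temperature and luminescence read. Activation is expressed as the luminescence ratio to vehicle control, n = 3. tBHQ served as reference.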

[2] = Parallel artificial membrane permeability assay; format: in vitro ADME; settings: PAMPA
[3] = molecular target: Keap1‐DC domain and the ETGE‐motif fragment peptide of Nrf2 (Homo sapiens, UniProt Q14145); test: Fluorescence polarization; format: binding
Summary of the method: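 Fluorescence polarization read-out, using a commercial Keap1–Nrf2 inhibitor screening kit run according to the manufacturer's protocol with slight modifications.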

HEK293‐ARE‐Luc cells = test: Cytotoxicity; format: cell-based; settings: concentrations up to 50 μM
Summary of the method: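 HEK293‐ARE‐Luc cells (5.0 × 10⁴/well; DMEM, 10% FBS, 37 °C, 5% CO₂) were grown 24 h, then exposed to test compound added in DMSO for 24 h. CCK‐8 (WST‐8) reagent was added for 4 h and absorbance read at 420 nm. Cell viability was calculated, n = 3.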

HO‐1 and NQO1 mRNA = test: Nrf2 target gene mRNA expression in RAW264.7 cells; format: cell-based, Murine; settings: 8 h
Summary of the method: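 RAW264.7 murine macrophage‐like cells (DMEM, 10% FBS, 37 °C, 5% CO₂) were treated with test compound for 8 h. HO‐1 and NQO1 mRNA were then measured by quantitative real‐time RT‐PCR with gene‐specific primers, with GAPDH primers also listed. Experiments were independent, at least three times. Mean ± SD.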

[4] = test system: LPS‐stimulated RAW264.7 cells; test: Anti‐inflammatory effect in LPS‐stimulated RAW264.7 cells; format: cell-based, Murine; settings: RAW264.7, pretreated 8 h
Summary of the method: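 For NO, RAW264.7 cells (5 × 10⁵ cells/500 μL; DMEM, 10% FBS, 37 °C, 5% CO₂) were treated with test compound, given LPS (1 μg mL⁻¹) after 8 h, and incubated 16 h at 37 °C. Supernatant was mixed with Griess reagent and absorbance read at 540 nm. NO was quantified against a NaNO₂ standard. Mean ± SD.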

[5] = Metabolic stability in human liver microsomes; format: in vitro ADME; settings: pH 7.4
Summary of the method: (§1)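 Test compound (1 μM) with human or mouse liver microsomes (0.2 mg mL⁻¹), 1 mM EDTA and 0.1 M phosphate (pH 7.4) was preincubated 5 min. Reaction was started with 1 mM NADPH (final) and run 30 min at 37 °C. Samples were quenched in acetonitrile with methyltestosterone internal standard, and parent loss versus time zero was measured by LC–MS/MS. CLint was scaled using 48.8/45.4 mg protein per g liver and 25.7/87.5 g liver per kg (human/mouse). Two technical replicates.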

Protein binding ratio = format: in vitro ADME; settings: bovine, 10% FBS (fetal bovine serum), pH 7.4
Summary of the method: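 Test compound (1 μM) in 10% FBS (150 μL) was dialysed against 150 μL of 0.1 M phosphate buffer (pH 7.4) across a 12–14 kDa MWCO membrane, 37 °C, 6 h, 80 rpm. Buffer and serum samples were matrix‐matched, precipitated with acetonitrile/IS, and analysed by LC‐MS/MS. fu = C_buffer/C_plasma. Two technical replicates.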

[6] = Metabolic stability in mouse liver microsomes; format: in vitro ADME; settings: pH 7.4
Summary of the method: as §1

Solubility in PBS = format: physicochemical; settings: 37 °C, pH 7.4, aqueous buffer, kinetic from dmso stock
Summary of the method: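 A 10 mM DMSO stock of test compound was diluted into PBS and rotated at 1,000 rpm, 37 °C, for 4 h. The solution was filtered through a 0.45 μm PVDF membrane by centrifugation. […] Two technical replicates.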

[7] = LPS 1 μg mL^−1, ELISA and RT‐PCR

Keap1‐DC domain and the ETGE‐motif fragment peptide of Nrf2, sequence (Q14145 2-624 limits assumed): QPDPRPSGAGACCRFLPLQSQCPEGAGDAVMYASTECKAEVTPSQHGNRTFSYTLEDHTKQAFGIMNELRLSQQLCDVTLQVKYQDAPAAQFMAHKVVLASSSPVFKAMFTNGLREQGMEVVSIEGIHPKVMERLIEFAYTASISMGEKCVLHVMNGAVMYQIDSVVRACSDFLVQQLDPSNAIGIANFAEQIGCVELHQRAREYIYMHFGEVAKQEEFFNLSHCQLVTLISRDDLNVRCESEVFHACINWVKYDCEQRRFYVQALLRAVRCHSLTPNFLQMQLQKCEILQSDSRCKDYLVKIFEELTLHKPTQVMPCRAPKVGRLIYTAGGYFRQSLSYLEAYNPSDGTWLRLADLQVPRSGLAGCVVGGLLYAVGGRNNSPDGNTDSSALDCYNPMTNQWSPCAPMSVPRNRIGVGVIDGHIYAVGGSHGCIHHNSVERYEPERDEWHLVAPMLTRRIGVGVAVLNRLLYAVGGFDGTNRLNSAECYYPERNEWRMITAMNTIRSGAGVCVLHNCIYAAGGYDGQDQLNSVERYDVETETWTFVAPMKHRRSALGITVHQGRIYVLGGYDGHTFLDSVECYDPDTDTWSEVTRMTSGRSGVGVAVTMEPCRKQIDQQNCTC

In the case of `CC(C)(C)c1cc(O)ccc1O` [tBHQ, tert‐butylhydroquinone, reference compound], the “Nrf2 activity, fold change in luminescence intensity compared with the control group” value (from here on “Nrf2 activity, fold change”) [1] is reported as “approximately tenfold”.

With `CCOc1ccc(S(=O)(=O)Nc2cc(CC(=O)Nc3ccccc3)c(NS(=O)(=O)c3ccc(OCC)cc3)c3ccccc23)cc1` [Compound 5h, 2‐(1,4‐Bis((4‐ethoxyphenyl)sulfonamido)naphthalen‐2‐yl)‐N‐phenylacetamide] the “Nrf2 activity, fold change” value [1] was “no effect on Nrf2 activity”.

In the case of `COCCc1ccc(OCC(O)CNC(C)C)cc1` (stereo not shown) [metoprolol], the Papp at 4 h [2] is reported as 1.85 ×10⁻⁶ cm/s.

For `CCOc1ccc(S(=O)(=O)Nc2cc(CC(=O)N3CCCCC3)c(NS(=O)(=O)c3ccc(OCC)cc3)c3ccccc23)cc1` [Compound 5j, N,N′‐(2‐(2‐Oxo‐2‐(piperidin‐1‐yl)ethyl)naphthalene‐1,4‐diyl)bis(4‐ethoxybenzenesulfonamide)], the IC50 [3] was 2430 ± 170 nM, the “Intracellular Nrf2 activating effect at lower concentration (dose‐dependency)” value [1] was “notable activity” and the “Nrf2 activity, fold change” value [1] was “notable Nrf2 activation effects”.

For `CCOc1ccc(S(=O)(=O)Nc2cc(CC(=O)N3CCCC3)c(NS(=O)(=O)c3ccc(OCC)cc3)c3ccccc23)cc1` [Compound 5i, N,N′‐(2‐(2‐Oxo‐2‐(pyrrolidin‐1‐yl)ethyl)naphthalene‐1,4‐diyl)bis(4‐ethoxybenzenesulfonamide)], the IC50 [3] was 1070 ± 40 nM, the “Intracellular Nrf2 activating effect at lower concentration (dose‐dependency)” value [1] was “notable activity” and the “Cytotoxicity (WST‐8 assay)” value (HEK293‐ARE‐Luc cells) was “did not exhibit cytotoxicity”. For the same compound, the “NQO1 mRNA expression, increase” value (HO‐1 and NQO1 mRNA; 12.5 µM and higher concentrations) was “approximately 50 fold”, the “HO‐1 mRNA expression” value (HO‐1 and NQO1 mRNA; 12.5 μM) was “significantly upregulated” and the “HO‐1 mRNA expression at higher concentrations” value (HO‐1 and NQO1 mRNA; concentrations above 12.5 μM) was “downregulated the gene relative to the peak expression”. For the same compound, the CCL2 expression [4, 7] was “dose‐dependent reduction”, the “TNF‐α expression” value [4, 7] was “dose‐dependent reduction” and the “Nitric oxide (NO) level” value ([4]; LPS 1 μg mL^−1, Griess reagent) was “dose‐dependent reduction”. For the same compound, the iNOS expression ([4]; LPS 1 μg mL^−1, RT‐PCR) was “dose‐dependent reduction”, the CLint scaled at 1 μM [5] was 546 mL/min/kg and the fraction unbound at 6 h, 1 μM (Protein binding ratio) was less than 0.0342. The CLint scaled at 1 μM [6] was 2290 mL/min/kg, the solubility at 4 h (Solubility in PBS) was 2.65 µM (≈ 1.69 µg/mL) and the Papp at 4 h [2] was 3.06 ×10⁻⁶ cm/s.

For `Cc1cc(=O)n(-c2ccccc2)n1C` [antipyrine], the Papp at 4 h [2] was 23.1 ×10⁻⁶ cm/s.
